# Experiments:
# [1] = Oral bioavailability in Wistar Han rat measured up to 24 hrs by LC-MS/MS analysis; format: ADME, organism-based; details: in vivo
# [2] = Lipophilicity, log D of the compound; details: octanol/water
# Mus musculus = assay: In vivo inhibition of MPO in peritoneal lavage of zymosan-induced neutrophilic peritonitis BALB/c mouse model at 0.01 to 10 umol/kg, po administered 2 hrs prior to zymosan injection and measured after 2 hrs by chemiluminescence assay; format: functional, organism-based; details: dose 0.01-10 µmol/kg, time 4.0 hrs, DDE = dose-dependent effect
# Summary of the method: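 BALB/c mice given 10, 1, 0.1 or 0.01 µmol/kg orally 2 h before intraperitoneal zymosan. Peritoneal lavage collected 2 h later and peroxidase activity quantified by chemiluminescence; neutrophils dominate the infiltrate, so activity attributed to MPO.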
# Cytochrome P450 2C19 = Cytochrome P450 2C19 (Homo sapiens, UniProt P33261); assay: Inhibition of human recombinant CYP2C19 using coumarin as substrate preincubated with enzyme for 10 mins followed by NADPH addition and measured after 20 to 50 mins by fluorescence based method
# [3] = Toxicity in dog assessed as food intake by 9 months toxicology study; parameters: species or system Canis lupus familiaris; details: in vivo, 6570 h
# Summary of the method: (§1)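 Pivotal 9-month repeat-dose toxicology study in dogs at doses up to 100 mg/kg/day, with food consumption, body weight and pathology monitored.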
# [4] = Toxicity in female rat assessed as NOAEL by 6 months toxicology study; details: in vivo, 4380 h
# Summary of the method: (§2)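 Pivotal 6-month repeat-dose toxicology study in rats with daily dosing up to 125 mg/kg/day. Males and females were assessed separately, and a NOAEL was assigned for each sex.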
# Cytochrome P450 1A2 = target: T1, Cytochrome P450 1A2 (Homo sapiens, UniProt P05177); assay: Inhibition of human recombinant CYP1A2 using coumarin as substrate preincubated with enzyme for 10 mins followed by NADPH addition and measured after 20 to 50 mins by fluorescence based method
# T1 sequence (P05177 whole entry): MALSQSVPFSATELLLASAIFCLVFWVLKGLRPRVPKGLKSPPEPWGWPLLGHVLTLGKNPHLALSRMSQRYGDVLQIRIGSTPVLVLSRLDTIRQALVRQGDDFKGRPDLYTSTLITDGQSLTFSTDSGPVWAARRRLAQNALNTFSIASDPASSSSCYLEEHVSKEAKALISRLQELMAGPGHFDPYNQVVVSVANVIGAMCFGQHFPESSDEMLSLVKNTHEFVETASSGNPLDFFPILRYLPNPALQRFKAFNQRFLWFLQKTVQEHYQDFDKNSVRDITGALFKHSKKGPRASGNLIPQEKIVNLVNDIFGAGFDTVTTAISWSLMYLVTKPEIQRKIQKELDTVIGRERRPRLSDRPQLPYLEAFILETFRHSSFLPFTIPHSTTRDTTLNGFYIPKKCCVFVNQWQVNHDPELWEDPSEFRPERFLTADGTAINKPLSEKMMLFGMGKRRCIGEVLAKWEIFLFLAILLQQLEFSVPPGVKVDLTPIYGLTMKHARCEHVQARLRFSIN
# [5] = Toxicity in dog assessed as body weight by 9 months toxicology study; parameters: species or system Canis lupus familiaris; details: in vivo, 6570 h; summary of the method: as §1
# [6] = Drug uptake in human hepatocytes assessed as covalent binding measured per mg protein; format: ADME, cell-based, Hepatocyte
# Summary of the method: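 [14C]-labelled compound incubated with human hepatocytes; covalently bound radioactivity expressed as pmol per mg protein.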
# [7] = target: Voltage-gated inwardly rectifying potassium channel KCNH2 (Homo sapiens, UniProt Q12809)
# [8] = Toxicity in dog assessed as NOAEL by 9 months toxicology study; parameters: species or system Canis lupus familiaris; details: in vivo, 6570 h
# Summary of the method: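 Pivotal 9-month repeat-dose toxicology study in dogs with daily dosing up to 100 mg/kg/day. Endpoints included food consumption, body weight and pathology. The NOAEL was assigned from these findings.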
# Cytochrome P450 2C9 = Cytochrome P450 2C9 (Homo sapiens, UniProt P11712); assay: Inhibition of human recombinant CYP2C9 using coumarin as substrate preincubated with enzyme for 10 mins followed by NADPH addition and measured after 20 to 50 mins by fluorescence based method
# Cytochrome P450 3A4 = Cytochrome P450 3A4 (Homo sapiens, UniProt P08684)
# [9] = Toxicity in male rat assessed as NOAEL by 6 months toxicology study; details: in vivo, 4380 h; summary of the method: as §2
# Cytochrome P450 2D6 = Cytochrome P450 2D6 (Homo sapiens, UniProt P10635); assay: Inhibition of CYP2D6 (unknown origin) using coumarin as substrate preincubated with enzyme for 10 mins followed by NADPH addition and measured after 20 to 50 mins by fluorescence based method
# physchem = details: phosphate buffer, pH 7.4
# [10] = Oral bioavailability in Beagle dog measured up to 24 hrs by LC-MS/MS analysis; format: ADME, organism-based, Canis lupus familiaris; details: in vivo
# [11] = Toxicity in rat bone marrow by micronucleus test
# [12] = Apparent permeability of the compound across apical to basolateral side in human Caco-2 cells at 10 uM by LC-MS/MS analysis
# Chain of Cytochrome P450 2D6 (P10635 whole entry): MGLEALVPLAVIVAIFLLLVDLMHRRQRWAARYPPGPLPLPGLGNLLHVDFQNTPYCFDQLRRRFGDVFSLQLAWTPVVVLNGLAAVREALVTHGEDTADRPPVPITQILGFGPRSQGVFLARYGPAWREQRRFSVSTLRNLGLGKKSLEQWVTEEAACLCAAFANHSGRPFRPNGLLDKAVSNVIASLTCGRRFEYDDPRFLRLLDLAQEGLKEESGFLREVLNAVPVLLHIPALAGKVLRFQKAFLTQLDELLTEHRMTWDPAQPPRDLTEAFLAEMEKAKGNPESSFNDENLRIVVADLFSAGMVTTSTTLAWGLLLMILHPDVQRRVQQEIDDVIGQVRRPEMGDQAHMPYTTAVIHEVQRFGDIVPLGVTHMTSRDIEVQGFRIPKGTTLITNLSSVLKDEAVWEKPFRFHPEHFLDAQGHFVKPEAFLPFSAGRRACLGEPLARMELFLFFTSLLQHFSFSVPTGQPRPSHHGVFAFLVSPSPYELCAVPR
# Chain of Cytochrome P450 3A4 (P08684 whole entry): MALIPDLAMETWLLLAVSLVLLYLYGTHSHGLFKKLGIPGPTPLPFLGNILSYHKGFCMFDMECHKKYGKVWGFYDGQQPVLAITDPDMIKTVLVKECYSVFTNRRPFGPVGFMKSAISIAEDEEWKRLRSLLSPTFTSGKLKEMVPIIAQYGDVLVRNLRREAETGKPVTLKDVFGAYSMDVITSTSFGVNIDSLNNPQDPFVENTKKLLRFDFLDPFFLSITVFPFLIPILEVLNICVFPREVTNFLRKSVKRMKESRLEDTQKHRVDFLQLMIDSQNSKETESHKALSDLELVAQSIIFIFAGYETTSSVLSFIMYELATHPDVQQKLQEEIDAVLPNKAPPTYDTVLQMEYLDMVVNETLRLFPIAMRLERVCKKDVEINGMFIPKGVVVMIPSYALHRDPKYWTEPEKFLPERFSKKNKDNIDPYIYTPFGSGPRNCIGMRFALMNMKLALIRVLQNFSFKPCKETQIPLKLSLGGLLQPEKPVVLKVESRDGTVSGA
# Chain of Voltage-gated inwardly rectifying potassium channel KCNH2 (Q12809 whole entry): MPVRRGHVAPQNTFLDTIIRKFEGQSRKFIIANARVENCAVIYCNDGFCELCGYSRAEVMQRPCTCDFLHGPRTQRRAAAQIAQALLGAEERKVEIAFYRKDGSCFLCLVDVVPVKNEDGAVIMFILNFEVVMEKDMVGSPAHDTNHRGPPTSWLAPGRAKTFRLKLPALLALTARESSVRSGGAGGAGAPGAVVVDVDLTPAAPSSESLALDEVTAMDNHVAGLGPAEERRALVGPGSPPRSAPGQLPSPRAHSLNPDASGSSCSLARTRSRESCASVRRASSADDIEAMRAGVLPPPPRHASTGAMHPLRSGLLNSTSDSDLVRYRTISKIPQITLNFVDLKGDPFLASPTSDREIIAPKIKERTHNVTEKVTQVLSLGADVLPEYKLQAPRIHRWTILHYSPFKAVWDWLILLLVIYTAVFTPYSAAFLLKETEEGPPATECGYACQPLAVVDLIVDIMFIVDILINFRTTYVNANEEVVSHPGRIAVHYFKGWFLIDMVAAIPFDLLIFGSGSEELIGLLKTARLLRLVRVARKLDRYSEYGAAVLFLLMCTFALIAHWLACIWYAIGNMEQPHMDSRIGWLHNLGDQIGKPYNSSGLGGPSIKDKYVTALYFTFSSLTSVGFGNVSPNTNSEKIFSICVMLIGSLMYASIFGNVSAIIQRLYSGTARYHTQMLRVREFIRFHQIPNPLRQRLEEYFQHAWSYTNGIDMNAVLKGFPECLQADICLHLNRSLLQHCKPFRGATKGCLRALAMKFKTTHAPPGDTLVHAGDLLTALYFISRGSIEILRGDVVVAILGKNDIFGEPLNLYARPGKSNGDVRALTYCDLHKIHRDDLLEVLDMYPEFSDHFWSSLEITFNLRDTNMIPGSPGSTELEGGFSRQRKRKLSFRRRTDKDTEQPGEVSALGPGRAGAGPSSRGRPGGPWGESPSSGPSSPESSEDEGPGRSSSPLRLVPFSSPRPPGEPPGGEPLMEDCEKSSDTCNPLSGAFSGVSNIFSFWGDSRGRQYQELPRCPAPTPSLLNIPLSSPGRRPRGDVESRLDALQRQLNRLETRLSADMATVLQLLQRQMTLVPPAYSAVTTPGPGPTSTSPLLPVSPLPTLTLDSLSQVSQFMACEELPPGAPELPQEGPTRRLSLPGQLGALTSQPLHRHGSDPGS
# Chain of Cytochrome P450 2C9 (P11712 whole entry): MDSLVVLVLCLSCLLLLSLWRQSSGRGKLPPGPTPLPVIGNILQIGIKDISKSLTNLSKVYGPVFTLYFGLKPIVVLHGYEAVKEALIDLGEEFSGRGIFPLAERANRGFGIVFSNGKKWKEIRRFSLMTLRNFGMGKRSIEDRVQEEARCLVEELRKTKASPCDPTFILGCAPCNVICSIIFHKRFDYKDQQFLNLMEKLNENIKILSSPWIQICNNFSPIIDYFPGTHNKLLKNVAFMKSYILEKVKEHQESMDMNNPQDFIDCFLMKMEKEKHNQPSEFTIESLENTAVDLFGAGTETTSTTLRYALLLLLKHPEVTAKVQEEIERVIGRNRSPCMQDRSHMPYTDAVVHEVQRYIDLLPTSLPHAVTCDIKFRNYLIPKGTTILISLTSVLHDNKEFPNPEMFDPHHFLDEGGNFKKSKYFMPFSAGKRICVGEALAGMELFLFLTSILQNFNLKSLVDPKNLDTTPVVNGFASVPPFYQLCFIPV
# Chain of Cytochrome P450 2C19 (P33261 whole entry): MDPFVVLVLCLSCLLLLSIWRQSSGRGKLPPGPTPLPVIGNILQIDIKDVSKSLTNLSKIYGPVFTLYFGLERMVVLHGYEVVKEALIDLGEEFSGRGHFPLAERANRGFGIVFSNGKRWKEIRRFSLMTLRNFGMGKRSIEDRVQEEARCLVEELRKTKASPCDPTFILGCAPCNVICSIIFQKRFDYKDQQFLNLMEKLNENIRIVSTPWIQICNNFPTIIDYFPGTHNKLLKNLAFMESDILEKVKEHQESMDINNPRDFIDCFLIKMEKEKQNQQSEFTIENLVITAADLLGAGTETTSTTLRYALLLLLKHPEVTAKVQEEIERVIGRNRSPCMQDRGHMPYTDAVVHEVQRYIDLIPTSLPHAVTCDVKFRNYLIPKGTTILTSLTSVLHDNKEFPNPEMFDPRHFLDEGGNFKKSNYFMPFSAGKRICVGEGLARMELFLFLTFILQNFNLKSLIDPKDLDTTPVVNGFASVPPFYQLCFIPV
smiles,measurement,setting,value
C[C@@H](N)c1cc(Cl)ccc1Cn1c(=S)[nH]c(=O)c2[nH]ccc21,bioavailability,[1],61%
same,logD,[2],1.2
same,inhibition,Mus musculus,Dde
same,IC50,Cytochrome P450 2C19,> 30 µM
same,Activity,[3],Non-Toxic
same,NOAEL,[4],125 mg/kg/day
same,IC50,Cytochrome P450 1A2,> 30 µM
same,Activity,[5],Non-Toxic
same,Drug uptake,[6],56 pmol
same,IC50,[7],21 µM
same,NOAEL,[8],100 mg/kg/day
same,IC50,Cytochrome P450 2C9,> 30 µM
same,IC50,Cytochrome P450 3A4,6 µM
same,NOAEL,[9],125 mg/kg/day
same,IC50,Cytochrome P450 2D6,> 30 µM
same,solubility thermodynamic at 18 h,physchem,270 µM
same,bioavailability,[10],52%
same,Activity,[11],Non-Toxic
same,Papp A→B at 10 µM,[12],11 ×10⁻⁶ cm/s
